Laboratory results as given in ChEMBL document CHEMBL3399983, “Synthesis and biological activity of novel mono-indole and mono-benzofuran inhibitors of bacterial transcription initiation complex formation” (Bioorg Med Chem, 2015).
Activity calls are given as the source filed them. The rule behind the calls is not given here.

Tests used:
[1] = Inhibition of interaction of RNA polymerase beta' subunit CH-region and region 2.2 of RNA polymerase sigma factor RpoD/RNA polymerase sigma factor sigA (unknown origin) at 15 uM […] followed by incubation at room temperature for 1 hr by ELISA method
Escherichia coli [2] = assay: Growth inhibition of Escherichia coli DH5[alpha] at 200 uM incubated for 16 hrs; assay type: functional; settings: for inhibition of growth at 200 µM: read-out: GI
Summary of the method: (§1)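 E. coli DH5α grown at 37 °C in LB with shaking to OD600 0.6–0.7, then added to wells holding compound diluted from a 50 mM DMSO stock. Plates shaken at 37 °C, with OD600 read every 10 min over 16 h against an LB blank. Growth inhibition expressed as % of the no-inhibitor control.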

Bacillus subtilis [3] = assay: Growth inhibition of Bacillus subtilis 168 at 200 uM incubated for 16 hrs; assay type: functional; settings: for inhibition of growth at 200 µM: Bacillus subtilis, 168, 16 h, read-out: GI
Bacillus subtilis [4] = assay: Growth inhibition of Bacillus subtilis 168 incubated for 16 hrs; assay type: functional
[5] = Inhibition of interaction of RNA polymerase beta' subunit CH-region and region 2.2 of RNA polymerase sigma factor RpoD/RNA polymerase sigma factor sigA (unknown origin) pre-incubated at 37 degC for 15 mins with enzyme followed by incubation at room temperature for 1 hr by ELISA method
Bacillus subtilis [6] = assay: Growth inhibition of Bacillus subtilis 168 assessed as effect on exponential phase of bacterial growth at 200 uM incubated for 16 hrs; assay type: functional; settings: Bacillus subtilis, 168, 16 h; read-out: GI
Escherichia coli [7] = assay: Growth inhibition of Escherichia coli DH5[alpha] assessed as effect on exponential phase of bacterial growth at 200 uM incubated for 16 hrs; assay type: functional; settings: read-out: GI; summary of the method: as §1
Escherichia coli [8] = assay: Growth inhibition of Escherichia coli DH5[alpha] incubated for 16 hrs; assay type: functional; summary of the method: as §1
Staphylococcus aureus = assay: Growth inhibition of Staphylococcus aureus at 200 uM incubated for 16 hrs; assay type: functional; settings: read-out: GI

O=C(C(=O)N1CCN(Cc2ccccc2)CC1)c1c[nH]c2ccccc12
inhibition [1]: 21%
inhibition of growth at 200 µM (Escherichia coli [2]): 6%
inhibition of growth at 200 µM (Bacillus subtilis [3]): 70%

COc1cc(OC)c2c(-c3ccc(Br)cc3)c[nH]c2c1C(=O)Nc1ccccc1
inhibition [1]: 49%
inhibition of growth at 200 µM (Escherichia coli [2]): 13%
inhibition of growth at 200 µM (Bacillus subtilis [3]): 7%

COc1cc(OC)c2c(-c3ccc(Br)cc3)c[nH]c2c1C(=O)C(=O)Nc1ccc(C)cc1
inhibition of growth at 200 µM (Escherichia coli [2]): 29%
growth inhibition (GI) (Bacillus subtilis [3]): inactive

COc1cc(OC)c2c(-c3ccc(Br)cc3)c[nH]c2c1C(=O)C(=O)Nc1ccccc1
inhibition [1]: 34%
inhibition of growth at 200 µM (Escherichia coli [2]): 33%
inhibition of growth at 200 µM (Bacillus subtilis [3]): 36%

O=C(C(=O)N1CCN(c2ccccn2)CC1)c1c[nH]c2ccccc12
inhibition [1]: 27%
inhibition of growth at 200 µM (Escherichia coli [2]): 4%
inhibition of growth at 200 µM (Bacillus subtilis [3]): 10%

COc1cc(OC)c2c(-c3ccccc3)c(C(=O)C(=O)N3CCN(c4ccccn4)CC3)oc2c1
inhibition [1]: 41%
inhibition of growth at 200 µM (Escherichia coli [2]): 10%
inhibition of growth at 200 µM (Bacillus subtilis [3]): 3%

CCOC(=O)CNC(=O)C(=O)c1[nH]c2cc(OC)cc(OC)c2c1-c1ccc(Cl)cc1
inhibition [1]: 42%
inhibition of growth at 200 µM (Escherichia coli [2]): 53%
growth inhibition (GI) (Bacillus subtilis [3]): inactive

COc1cc(OC)c2c(-c3ccc(Br)cc3)c(C(=O)C(=O)N3CCN(c4ccccn4)CC3)[nH]c2c1
inhibition [1]: 25%
inhibition of growth at 200 µM (Escherichia coli [2]): 38%
inhibition of growth at 200 µM (Bacillus subtilis [3]): 19%

COc1cc(OC)c2c(-c3ccc(Cl)cc3)c(C(=O)C(=O)N3CCCCC3)[nH]c2c1
inhibition [1]: inactive
inhibition of growth at 200 µM (Escherichia coli [2]): 18%
growth inhibition (GI) (Bacillus subtilis [3]): inactive

COc1cc(OC)c2c(-c3ccc(Cl)cc3)c[nH]c2c1C(=O)C(=O)Nc1ccccc1
inhibition [1]: 23%
inhibition of growth at 200 µM (Escherichia coli [2]): 23%
inhibition of growth at 200 µM (Bacillus subtilis [3]): 26%

COc1cc(OC)c2c(-c3ccccc3)c(C(=O)C(=O)N3CCOCC3)oc2c1
inhibition [1]: 29%
GI (Bacillus subtilis [4]): >100 µM
IC50 [5]: 71.6 µM
inhibition of growth at 200 µM (Bacillus subtilis [6]): 70%
inhibition of growth at 200 µM (Escherichia coli [2]): 6%

COc1cc(OC)c2c(-c3ccc(Br)cc3)c[nH]c2c1C(=O)C(=O)NNc1ccccc1
inhibition [1]: 34%
inhibition of growth at 200 µM (Escherichia coli [2]): 24%
inhibition of growth at 200 µM (Bacillus subtilis [3]): 10%

COc1cc(OC)c2c(C)c(C(=O)C(=O)N3CCOCC3)[nH]c2c1
inhibition [1]: 33%
inhibition of growth at 200 µM (Escherichia coli [2]): 2%
inhibition of growth at 200 µM (Bacillus subtilis [3]): 2%

COc1cc(OC)c2c(C)c(C)[nH]c2c1C(=O)C(=O)N1CCOCC1
inhibition [1]: 7%
inhibition of growth at 200 µM (Bacillus subtilis [6]): 42%
growth inhibition (GI) (Escherichia coli [2]): inactive

O=C(C(=O)N1CCCCC1)c1c[nH]c2ccccc12
inhibition [1]: 37%
inhibition of growth at 200 µM (Escherichia coli [2]): 9%
inhibition of growth at 200 µM (Bacillus subtilis [3]): 12%

COc1cc(OC)c2c(C)c(C(=O)C(=O)N3CCN(C)CC3)[nH]c2c1
inhibition [1]: 44%
growth inhibition (GI) (Escherichia coli [2]): inactive
growth inhibition (GI) (Bacillus subtilis [3]): inactive

COc1cc(OC)c2c(-c3ccc(Cl)cc3)c[nH]c2c1C(=O)NNc1ccccc1
inhibition [1]: 60%
inhibition of growth at 200 µM (Escherichia coli [2]): 21%
growth inhibition (GI) (Bacillus subtilis [3]): inactive

COc1cc(OC)c2c(C)c(C)[nH]c2c1C(=O)C(=O)N1CCN(c2ccccn2)CC1
inhibition [1]: 27%
inhibition of growth at 200 µM (Escherichia coli [2]): 13%
inhibition of growth at 200 µM (Bacillus subtilis [3]): 12%

COc1cc(OC)c2c(-c3ccc(Br)cc3)c[nH]c2c1C(=O)C(=O)N1CCOCC1
inhibition [1]: 31%
inhibition of growth at 200 µM (Escherichia coli [7]): 59%
IC50 [5]: 33.9 µM
GI (Escherichia coli [8]): >100 µM
growth inhibition (GI) (Bacillus subtilis [3]): inactive

COc1cc(OC)c2c(C)c(C(=O)C(=O)N3CCCC3)[nH]c2c1
inhibition [1]: 44%
growth inhibition (GI) (Escherichia coli [2]): inactive
growth inhibition (GI) (Bacillus subtilis [3]): inactive

COc1cc(OC)c2c(-c3ccc(Cl)cc3)c[nH]c2c1C(=O)C(=O)Nc1ccc(C)cc1
inhibition [1]: 37%
inhibition of growth at 200 µM (Escherichia coli [2]): 20%
growth inhibition (GI) (Bacillus subtilis [3]): inactive

COc1cc(OC)c2c(-c3ccc(Cl)cc3)c[nH]c2c1C(=O)C(=O)NNc1ccccc1
inhibition [1]: 26%
inhibition of growth at 200 µM (Escherichia coli [2]): 20%
growth inhibition (GI) (Bacillus subtilis [3]): inactive

COc1cc(OC)c2c(-c3ccc(Cl)cc3)c[nH]c2c1C(=O)C(=O)N1CCCC1
inhibition [1]: inactive
inhibition of growth at 200 µM (Escherichia coli [2]): 23%
inhibition of growth at 200 µM (Staphylococcus aureus): 60%

O=C(C(=O)N1CCOCC1)c1c[nH]c2ccccc12
inhibition [1]: 39%
inhibition of growth at 200 µM (Escherichia coli [2]): 4%
growth inhibition (GI) (Bacillus subtilis [3]): inactive

COc1cc(OC)c2c(C)c(C(=O)C(=O)N3CCN(c4ccccn4)CC3)[nH]c2c1
inhibition [1]: 48%
inhibition of growth at 200 µM (Escherichia coli [2]): 38%
inhibition of growth at 200 µM (Bacillus subtilis [3]): 14%

COc1cc(OC)c2c(-c3ccc(Cl)cc3)c[nH]c2c1C(=O)C(=O)N1CCOCC1
inhibition [1]: inactive
inhibition of growth at 200 µM (Escherichia coli [7]): 38%
growth inhibition (GI) (Bacillus subtilis [3]): inactive

COc1cc(OC)c2c(-c3ccc(Cl)cc3)c[nH]c2c1C(=O)C(=O)N1CCCCC1
inhibition [1]: inactive
growth inhibition (GI) (Escherichia coli [2]): inactive
growth inhibition (GI) (Bacillus subtilis [3]): inactive

COc1cc(OC)c2c(-c3ccc(Cl)cc3)c(C(=O)C(=O)N3CCOCC3)[nH]c2c1
inhibition [1]: 27%
inhibition of growth at 200 µM (Bacillus subtilis [6]): 37%
inhibition of growth at 200 µM (Escherichia coli [2]): 37%

COc1cc(OC)c2c(-c3ccc(Br)cc3)c[nH]c2c1C(=O)C(=O)N1CCN(Cc2ccccc2)CC1
inhibition [1]: 8%
inhibition of growth at 200 µM (Escherichia coli [2]): 6%
growth inhibition (GI) (Bacillus subtilis [3]): inactive

COc1cc(OC)c2c(-c3ccc(Cl)cc3)c[nH]c2c1C(=O)Nc1ccc(C)cc1
inhibition of growth at 200 µM (Escherichia coli [2]): 13%
inhibition of growth at 200 µM (Bacillus subtilis [3]): 13%

COc1cc(OC)c2c(-c3ccc(Cl)cc3)c(C(=O)N3CCOCC3)[nH]c2c1
inhibition [1]: inactive
inhibition of growth at 200 µM (Escherichia coli [2]): 42%
growth inhibition (GI) (Bacillus subtilis [3]): inactive

COc1cc(OC)c2c(-c3ccc(Br)cc3)c[nH]c2c1C(=O)C(=O)N1CCCCC1
inhibition [1]: 32%
inhibition of growth at 200 µM (Escherichia coli [2]): 26%
inhibition of growth at 200 µM (Bacillus subtilis [3]): 14%

COc1cc(OC)c2c(-c3ccc(Br)cc3)c(C(=O)C(=O)N3CCCCC3)[nH]c2c1
inhibition [1]: 39%
inhibition of growth at 200 µM (Escherichia coli [2]): 7%
inhibition of growth at 200 µM (Bacillus subtilis [3]): 22%

COc1cc(OC)c2c(-c3ccc(Br)cc3)c[nH]c2c1C(=O)NNc1ccccc1
inhibition [1]: 44%
inhibition of growth at 200 µM (Escherichia coli [2]): 23%
growth inhibition (GI) (Bacillus subtilis [3]): inactive

COc1cc(OC)c2c(C)c(C(=O)C(=O)N3CCCCC3)[nH]c2c1
inhibition [1]: 17%
growth inhibition (GI) (Escherichia coli [2]): inactive
growth inhibition (GI) (Bacillus subtilis [3]): inactive

COc1cc(OC)c2c(-c3ccc(Br)cc3)c(C(=O)C(=O)N3CCCC3)[nH]c2c1
inhibition [1]: inactive
growth inhibition (GI) (Escherichia coli [2]): inactive
growth inhibition (GI) (Bacillus subtilis [3]): inactive

COc1cc(OC)c2c(C)c(C)[nH]c2c1C(=O)C(=O)N1CCCCC1
inhibition [1]: 39%
inhibition of growth at 200 µM (Bacillus subtilis [6]): 57%
inhibition of growth at 200 µM (Escherichia coli [2]): 24%

COc1cc(OC)c2c(-c3ccc(Br)cc3)c[nH]c2c1C(=O)Nc1ccc(C)cc1
inhibition of growth at 200 µM (Escherichia coli [2]): 12%
inhibition of growth at 200 µM (Bacillus subtilis [3]): 36%

COc1cc(OC)c2c(C)c(C(=O)C(=O)N3CCN(Cc4ccccc4)CC3)[nH]c2c1
inhibition [1]: 46%
inhibition of growth at 200 µM (Escherichia coli [2]): 16%
inhibition of growth at 200 µM (Bacillus subtilis [3]): 7%
